In ChEMBL document CHEMBL1139875, “Discovery of 4-aminobutyric acid derivatives possessing anticonvulsant and antinociceptive activities: a hybrid pharmacophore approach” (2007):
The source made the active and inactive calls. The calls are words filed in the database; no cut-off is given here.

Assays:
Rattus norvegicus [1] = assay: Antihyperalgesic effects in Sprague-Dawley rat SNL model assessed as duration of paw withdrawal at 100 mg/kg, ip after 1 hr, ip; assay type: functional; conditions: route intraperitoneal
How it was run: (§1)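 L5 SNL rats (n = 4), dosed 100 mg/kg i.p. (vehicle 30% v/v PEG 400 in water). Pin-prick to midplantar ipsilateral left hindpaw; withdrawal duration, mean of three responses; ≥2 s defined abnormal. Mean ± SEM; one-way ANOVA with Bonferroni versus predrug.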

Rattus norvegicus [2] = assay: Effect on spontaneous pain in Sprague-Dawley rat SNL model assessed as duration of paw withdrawal at 100 mg/kg, ip after 0.5 hr; assay type: functional; conditions: route intraperitoneal
How it was run: (§2)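 Rats underwent left L5 spinal nerve ligation (Kim and Chung) under i.p. pentobarbital (65 mg/kg). Spontaneous pain is recorded for 5 min after 10 min acclimatization, as cumulative duration the ipsilateral paw is lifted, excluding locomotor lifts. Dosing is 100 mg/kg i.p. in 30% v/v PEG 400/water, with testing at 0.5–2.5 h. Four rats, mean ± SEM versus predrug, one-way ANOVA with Bonferroni.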

Rattus norvegicus [3] = assay: Antihyperalgesic effects in Sprague-Dawley rat SNL model assessed as duration of paw withdrawal at 100 mg/kg, ip after 2.5 hrs, ip; assay type: functional; conditions: route intraperitoneal; how it was run: as §1
Rattus norvegicus [4] = organism: Rattus norvegicus; assay: Anti-dynamic allodynic effect in Sprague-Dawley rat CCI model assessed as latency to paw withdrawal after 0.5 hr; assay type: functional
How it was run: (§3)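 Rats with sciatic nerve chronic constriction injury (pentobarbital 65 mg/kg i.p. anaesthesia), baseline and day 9 testing, then drug per randomization table. After 10 min acclimatization, affected plantar surface stroked mildly with a cotton-bud; paw lift recorded. n = 4; retested 0.5-2.5 h post-dose.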

Rattus norvegicus [5] = assay: Antihyperalgesic effects in Sprague-Dawley rat CCI model assessed as duration of paw withdrawal at 100 mg/kg, ip after 1.5 hrs; assay type: functional; conditions: route intraperitoneal
Rattus norvegicus [6] = assay: Antihyperalgesic effects in Sprague-Dawley rat SNL model assessed as duration of paw withdrawal at 100 mg/kg, ip after 0.5 hr, ip; assay type: functional; conditions: route intraperitoneal; how it was run: as §1
Mus musculus [7] = assay: Anticonvulsant activity in Swiss Albino mouse at 100 mg/kg, ip after 4 hrs by scPIC test; assay type: functional, organism-based; design: dose 100 mg/kg
How it was run: (§4)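 Mice (Swiss, 20-25 g) given i.p. doses of 30, 100 and 300 mg/kg under ADD program protocols, three per group, examined at 0.5 and 4 h in MES, scPTZ, scSTY or scPIC seizure tests. Value is the minimum dose protecting half or more of the mice.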

Rattus norvegicus [8] = organism: Rattus norvegicus; assay: Anti-dynamic allodynic effect in Sprague-Dawley rat CCI model assessed as latency to paw withdrawal after 2 hr; assay type: functional; how it was run: as §3
Rattus norvegicus [9] = organism: Rattus norvegicus; assay: Anti-dynamic allodynic effect in Sprague-Dawley rat CCI model assessed as latency to paw withdrawal after 1 hr; assay type: functional; how it was run: as §3
Mus musculus [10] = assay: Neurotoxicity in Swiss Albino mouse at 300 mg/kg, ip after 4 hrs by rotarod test; assay type: functional, organism-based; design: dose 300 mg/kg
How it was run: (§5)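 Swiss mice (20-25 g) are trained on an accelerating rotorod (10 rpm, 3.2 cm rod), then injected i.p. at 30, 100 or 300 mg/kg, with three per group. Neurotoxicity means failure to keep equilibrium for at least 1 min in each of three trials, checked at 0.5 and 4 h. The value reported is the minimum dose affecting half or more of the mice.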

Rattus norvegicus [11] = assay: Effect on spontaneous pain in Sprague-Dawley rat SNL model assessed as duration of paw withdrawal at 100 mg/kg, ip after 2.5 hrs; assay type: functional; conditions: route intraperitoneal; how it was run: as §2
Mus musculus [12] = assay: Anticonvulsant activity in Swiss Albino mouse at 300 mg/kg, ip after 4 hrs by scSTY test; assay type: functional, organism-based; design: dose 300 mg/kg; how it was run: as §4
Rattus norvegicus [13] = organism: Rattus norvegicus; assay: Anti-dynamic allodynic effect in Sprague-Dawley rat CCI model assessed as latency to paw withdrawal after 1.5 hr; assay type: functional; how it was run: as §3
Mus musculus [14] = assay: Anticonvulsant activity in Swiss Albino mouse at 300 mg/kg, ip after 0.5 hr by scPTZ test; assay type: functional, organism-based; design: dose 300 mg/kg; how it was run: as §4
Rattus norvegicus [15] = assay: Anti-dynamic allodynia effect in Sprague-Dawley rat SNL model assessed as latency to paw withdrawal 100 mg/kg, ip after 2.5 hrs; assay type: functional; conditions: route intraperitoneal
How it was run: (§6)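 Left L5 spinal nerve ligation rats, tested preoperatively and 9 days postoperatively, then given 100 mg/kg i.p. (vehicle 30% v/v PEG 400 in water). After 10 min acclimatization, plantar surface of affected paw stroked mildly with a cotton-bud; paw lift response recorded. n = 4; retested 0.5-2.5 h post-dose.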

Rattus norvegicus [16] = assay: Antihyperalgesic effects in Sprague-Dawley rat CCI model assessed as duration of paw withdrawal at 100 mg/kg, ip after 2 hrs; assay type: functional; conditions: route intraperitoneal
Rattus norvegicus [17] = assay: Effect on spontaneous pain in Sprague-Dawley rat SNL model assessed as duration of paw withdrawal at 100 mg/kg, ip after 1.5 hrs; assay type: functional; conditions: route intraperitoneal; how it was run: as §2
Rattus norvegicus [18] = assay: Anti-dynamic allodynia effect in Sprague-Dawley rat SNL model assessed as latency to paw withdrawal 100 mg/kg, ip after 2 hrs; assay type: functional; conditions: route intraperitoneal; how it was run: as §6
Rattus norvegicus [19] = assay: Antihyperalgesic effects in Sprague-Dawley rat SNL model assessed as duration of paw withdrawal at 100 mg/kg, ip after 1.5 hrs, ip; assay type: functional; conditions: route intraperitoneal; how it was run: as §1
Rattus norvegicus [20] = assay: Antihyperalgesic effects in Sprague-Dawley rat CCI model assessed as duration of paw withdrawal at 100 mg/kg, ip after 2.5 hrs; assay type: functional; conditions: route intraperitoneal
Mus musculus [21] = assay: Analgesic activity in Swiss Albino mouse assessed as inhibition of acetic acid-induced writhing responses at 100 mg/kg, ip; assay type: functional
How it was run: (§7)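 Mice in groups of six dosed i.p. at 100 mg/kg, controls receiving 30% v/v PEG 400 in water. Writhing induced by i.p. 0.1 mL of 3% v/v acetic acid 1 h after drug. Writhes (abdominal stretch with at least one hind limb extended) counted over 30 min; % inhibition calculated. Mean ± SEM, Student's t test.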

Rattus norvegicus [22] = assay: Antihyperalgesic effects in Sprague-Dawley rat SNL model assessed as duration of paw withdrawal at 100 mg/kg, ip after 2 hrs, ip; assay type: functional; conditions: route intraperitoneal; how it was run: as §1
Mus musculus [23] = assay: Analgesic activity in Swiss Albino mouse assessed as number of acetic acid-induced writhing per 30 min after 100 mg/kg, ip; assay type: functional; how it was run: as §7
Rattus norvegicus [24] = organism: Rattus norvegicus; assay: Anti-dynamic allodynic effect in Sprague-Dawley rat CCI model assessed as latency to paw withdrawal after 2.5 hr; assay type: functional; how it was run: as §3
Rattus norvegicus [25] = assay: Antihyperalgesic effects in Sprague-Dawley rat CCI model assessed as duration of paw withdrawal at 100 mg/kg, ip after 1 hr; assay type: functional; conditions: route intraperitoneal
Rattus norvegicus [26] = assay: Anti-dynamic allodynia effect in Sprague-Dawley rat SNL model assessed as latency to paw withdrawal 100 mg/kg, ip after 1 hr; assay type: functional; conditions: route intraperitoneal; how it was run: as §6
Rattus norvegicus [27] = assay: Effect on spontaneous pain in Sprague-Dawley rat SNL model assessed as duration of paw withdrawal at 100 mg/kg, ip after 2 hrs; assay type: functional; conditions: route intraperitoneal; how it was run: as §2
Mus musculus [28] = assay: Anticonvulsant activity in Swiss Albino mouse at 300 mg/kg, ip after 0.5 hr by scSTY test; assay type: functional, organism-based; design: dose 300 mg/kg; how it was run: as §4
Rattus norvegicus [29] = assay: Effect on spontaneous pain in Sprague-Dawley rat SNL model assessed as duration of paw withdrawal at 100 mg/kg, ip after 1 hr; assay type: functional; conditions: route intraperitoneal; how it was run: as §2
Rattus norvegicus [30] = assay: Anti-dynamic allodynia effect in Sprague-Dawley rat SNL model assessed as latency to paw withdrawal 100 mg/kg, ip after 0.5 hr; assay type: functional; conditions: route intraperitoneal; how it was run: as §6
Mus musculus [31] = assay: Anticonvulsant activity in Swiss Albino mouse at 100 mg/kg, ip after 0.5 hr by scPIC test; assay type: functional, organism-based; design: dose 100 mg/kg; how it was run: as §4
Mus musculus [32] = assay: Neurotoxicity in Swiss Albino mouse at 300 mg/kg, ip after 0.5 hr by rotarod test; assay type: functional, organism-based; design: dose 300 mg/kg; how it was run: as §5
Mus musculus [33] = assay: Anticonvulsant activity in Swiss Albino mouse at 300 mg/kg, ip after 0.5 hr by MES test; assay type: functional, organism-based; design: dose 300 mg/kg; how it was run: as §4
Rattus norvegicus [34] = assay: Antihyperalgesic effects in Sprague-Dawley rat CCI model assessed as duration of paw withdrawal at 100 mg/kg, ip after 0.5 hr; assay type: functional; conditions: route intraperitoneal
Mus musculus [35] = assay: Anticonvulsant activity in Swiss Albino mouse at 300 mg/kg, ip after 4 hrs by MES test; assay type: functional, organism-based; design: dose 300 mg/kg; how it was run: as §4
Rattus norvegicus [36] = assay: Anti-dynamic allodynia effect in Sprague-Dawley rat SNL model assessed as latency to paw withdrawal 100 mg/kg, ip after 1.5 hrs; assay type: functional; conditions: route intraperitoneal; how it was run: as §6
Mus musculus [37] = assay: Anticonvulsant activity in Swiss Albino mouse at 30 mg/kg, ip after 4 hrs by MES test; assay type: functional, organism-based; design: dose 30 mg/kg; how it was run: as §4
Mus musculus [38] = assay: Anticonvulsant activity in Swiss Albino mouse at 300 mg/kg, ip after 4 hrs by scPIC test; assay type: functional, organism-based; design: dose 300 mg/kg; how it was run: as §4
Mus musculus [39] = assay: Anticonvulsant activity in Swiss Albino mouse at 300 mg/kg, ip after 0.5 hr by scPIC test; assay type: functional, organism-based; design: dose 300 mg/kg; how it was run: as §4
Mus musculus [40] = assay: Anticonvulsant activity in Swiss Albino mouse at 30 mg/kg, ip after 0.5 hr by MES test; assay type: functional, organism-based; design: dose 30 mg/kg; how it was run: as §4
Mus musculus [41] = assay: Neurotoxicity in Swiss Albino mouse at 100 mg/kg, ip after 0.5 hr by rotarod test; assay type: functional, organism-based; design: dose 100 mg/kg; how it was run: as §5
Mus musculus [42] = assay: Neurotoxicity in Swiss Albino mouse at 100 mg/kg, ip after 4 hrs by rotarod test; assay type: functional, organism-based; design: dose 100 mg/kg; how it was run: as §5

O=C(O)CCCNC(=O)N/N=C/c1ccc(Cl)cc1
Activity (Rattus norvegicus [1]): 17.3 s
Activity (Rattus norvegicus [2]): 33.1 s
Activity (Rattus norvegicus [3]): 17.9 s
Activity (Rattus norvegicus [4]): 14.9 s
Activity (Rattus norvegicus [5]): 4.4 s
Activity (Rattus norvegicus [6]): 24.6 s
Activity (Mus musculus [7]): Active
Activity (Rattus norvegicus [8]): 14.5 s
Activity (Rattus norvegicus [9]): 3.5 s
Activity (Mus musculus [10]): inactive
Activity (Rattus norvegicus [11]): 15.9 s
Activity (Mus musculus [12]): Active
Activity (Rattus norvegicus [13]): 1.1 s
Activity (Mus musculus [14]): inactive
Activity (Rattus norvegicus [15]): 0.35 s
Activity (Rattus norvegicus [16]): 4.2 s
Activity (Rattus norvegicus [17]): 12.7 s
Activity (Rattus norvegicus [18]): 0.8 s
Activity (Rattus norvegicus [19]): 12.3 s
Activity (Rattus norvegicus [20]): 7.2 s
inhibition in vivo at 100 mg/kg (Mus musculus [21]; route intraperitoneal): 68%
Activity (Rattus norvegicus [22]): 5.6 s
Activity (Mus musculus [23]; route intraperitoneal): 59.3
Activity (Rattus norvegicus [24]): 13 s
Activity (Rattus norvegicus [25]): 7.8 s
Activity (Rattus norvegicus [26]): 4.2 s
Activity (Rattus norvegicus [27]): 11.2 s
Activity (Mus musculus [28]): Active
Activity (Rattus norvegicus [29]): 14 s
Activity (Rattus norvegicus [30]): 4.5 s
Activity (Mus musculus [31]): Active
Activity (Mus musculus [32]): inactive
Activity (Mus musculus [33]): inactive
Activity (Rattus norvegicus [34]): 7.9 s
Activity (Mus musculus [35]): inactive
Activity (Rattus norvegicus [36]): 11.3 s

O=C1NC(=O)C(c2ccccc2)(c2ccccc2)N1
Activity (Mus musculus [37]): Active
Activity (Mus musculus [38]): inactive
Activity (Mus musculus [39]): inactive
Activity (Mus musculus [12]): inactive
Activity (Mus musculus [14]): inactive
Activity (Mus musculus [40]): Active
Activity (Mus musculus [41]): Active
Activity (Mus musculus [21]): inactive
Activity (Mus musculus [23]): inactive
Activity (Mus musculus [42]): Active
Activity (Mus musculus [28]): inactive
